Laboratory results taken from ChEMBL document CHEMBL1145465, “PhoU is a persistence switch involved in persister formation and tolerance to multiple antibiotics and stresses in Escherichia coli” (2007).

Legend:
Type in all cases: functional
Escherichia coli [1] = assay: Antibacterial activity against Escherichia coli K12 containing PhoU mutant assessed as cell count in log phase at 3 ug/ml after 10 days
In short: (§1)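 Log-phase or stationary-phase cultures were exposed to ampicillin (100 μg/ml) or norfloxacin (3 μg/ml) in MOPS minimal medium, pH 5.0, at 37°C without shaking, for 5 h to 10 days. Aliquots were saline-washed and plated on LB for CFU/ml.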

Escherichia coli [2] = assay: Antibacterial activity against Escherichia coli K12 PhoU wild type W3110 assessed as cell count in stationary phase at 3 ug/ml after 5 days; in short: as §1
Escherichia coli [3] = assay: Antibacterial activity against Escherichia coli K12 mutant JHU313 at 0.1 ug/ml after 48 hrs by disc diffusion method
In short: (§2)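 Kirby-Bauer disc assay: log-phase LB culture was spread on LB agar for confluent growth. 7-mm nitrocellulose discs were soaked in antibiotic at the listed concentration and placed on the agar. After 48 h at 37°C, the diameter of the inhibition zone was measured in mm.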

Escherichia coli [4] = assay: Antibacterial activity against Escherichia coli K12 containing PhoU mutant assessed as cell count in log phase at 3 ug/ml after 1 day; in short: as §1
Escherichia coli [5] = assay: Antibacterial activity against Escherichia coli K12 containing deletion deltaphoU mutant assessed as cell count in stationary phase at 3 ug/ml after 5 hrs
In short: (§3)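 Log-phase or stationary-phase cultures of the ΔphoU deletion mutant (Datsenko–Wanner construction) were exposed to norfloxacin 3 μg/ml in MOPS minimal medium, pH 5.0, at 37°C without shaking, for up to 10 days. Sampled aliquots were washed in saline and plated on LB agar for CFU/ml.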

Escherichia coli [6] = assay: Antibacterial activity against Escherichia coli K12 mutant JHU313 containing plasmid vector at 0.1 ug/ml after 48 hrs by disc diffusion method; in short: as §2
Escherichia coli [7] = assay: Antibacterial activity against Escherichia coli K12 PhoU wild type W3110 at 0.1 ug/ml after 48 hrs by disc diffusion method
In short: (§4)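 Kirby-Bauer disc assay. Log-phase LB culture (10⁸ bacteria) was spread for confluent growth on LB agar. 7 mm nitrocellulose discs soaked in antibiotic at the listed concentrations were laid on the agar. Inhibition zone diameter (mm) was measured after 48 h at 37°C.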

Escherichia coli [8] = assay: Antibacterial activity against Escherichia coli K12 containing PhoU mutant assessed as cell count in stationary phase at 3 ug/ml after 5 hrs; in short: as §1
Escherichia coli [9] = assay: Antibacterial activity against Escherichia coli K12 containing PhoU mutant assessed as cell count in log phase at 3 ug/ml after 3 days; in short: as §1
Escherichia coli [10] = assay: Antibacterial activity against Escherichia coli K12 containing deletion deltaphoU mutant assessed as cell count in log phase at 3 ug/ml after 5 days; in short: as §3
Escherichia coli [11] = assay: Antibacterial activity against Escherichia coli K12 containing PhoU mutant assessed as cell count in stationary phase at 3 ug/ml after 1 week; in short: as §1
Escherichia coli [12] = assay: Antibacterial activity against Escherichia coli K12 containing PhoU mutant assessed as cell count in stationary phase at 3 ug/ml after 5 days; in short: as §1
Escherichia coli [13] = assay: Antibacterial activity against Escherichia coli K12 mutant JHU313 containing plasmid vector at 4 ug/ml after 48 hrs by disc diffusion method
In short: (§5)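 Kirby-Bauer paper-disc assay: log-phase E. coli (10⁸ bacteria) grown in LB broth, spread on LB agar for confluent growth; 7 mm nitrocellulose discs soaked with antibiotic solution at the listed concentration (μg/ml) placed on surface; incubated 37°C for 48 h; diameter of growth-inhibition zone measured in mm. Strain is the phoU transposon mutant transformed by electroporation with empty vector control.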

Escherichia coli [14] = assay: Antibacterial activity against Escherichia coli K12 containing deletion deltaphoU mutant assessed as cell count in log phase at 3 ug/ml after 3 days; in short: as §3
Escherichia coli [15] = assay: Antibacterial activity against Escherichia coli K12 containing PhoU mutant assessed as cell count in stationary phase at 3 ug/ml after 3 days; in short: as §1
Escherichia coli [16] = assay: Antibacterial activity against Escherichia coli K12 containing deletion deltaphoU mutant assessed as cell count in stationary phase at 3 ug/ml after 1 day; in short: as §3
Escherichia coli [17] = assay: Antibacterial activity against Escherichia coli K12 containing deletion deltaphoU mutant assessed as cell count in log phase at 3 ug/ml after 10 days; in short: as §3
Escherichia coli [18] = assay: Antibacterial activity against Escherichia coli K12 mutant JHU313 at 4 ug/ml after 48 hrs by disc diffusion method; in short: as §2
Escherichia coli [19] = assay: Antibacterial activity against Escherichia coli K12 containing deletion deltaphoU mutant assessed as cell count in log phase at 100 ug/ml after 5 hrs
In short: (§6)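 Wild-type W3110-derived deletion mutants were made by the Datsenko–Wanner method. Log-phase or stationary-phase cultures were exposed to ampicillin 100 μg/ml in MOPS minimal medium at pH 5.0, at 37°C without shaking. Aliquots were taken at set times, washed in saline and plated on LB for viable CFU/ml.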

Escherichia coli [20] = assay: Antibacterial activity against Escherichia coli K12 PhoU wild type W3110 at 6 ug/ml after 48 hrs by disc diffusion method; in short: as §4
Escherichia coli [21] = assay: Antibacterial activity against Escherichia coli K12 mutant JHU313 containing plasmid vector at 6 ug/ml after 48 hrs by disc diffusion method; in short: as §5
Escherichia coli [22] = assay: Antibacterial activity against Escherichia coli K12 containing deletion deltahipA mutant assessed as cell count in stationary phase at 100 ug/ml after 24 hrs
In short: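 Deletion mutants were made by the Datsenko–Wanner method. Log-phase or stationary-phase cultures were exposed to ampicillin at 100 μg/ml. CFU/ml was determined at the start and after 5, 24 and 72 h of exposure.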

Escherichia coli [23] = assay: Antibacterial activity against Escherichia coli K12 mutant JHU313 containing plasmid PhoU at 100 ug/ml after 48 hrs by disc diffusion method; in short: as §2
Escherichia coli [24] = assay: Antibacterial activity against Escherichia coli K12 mutant JHU313 containing plasmid vector at 25 ug/ml after 48 hrs by disc diffusion method; in short: as §5
Escherichia coli [25] = assay: Antibacterial activity against Escherichia coli K12 containing deletion deltaphoU mutant assessed as cell count in stationary phase at 100 ug/ml after 5 hrs; in short: as §6
Escherichia coli [26] = assay: Antibacterial activity against Escherichia coli K12 containing deletion deltaphoU mutant assessed as cell count in stationary phase at 100 ug/ml after 1 day; in short: as §6
Escherichia coli [27] = assay: Antibacterial activity against Escherichia coli K12 containing deletion deltaphoR mutant assessed as cell count in log phase at 100 ug/ml after 24 hrs; in short: as §6
Escherichia coli [28] = assay: Antibacterial activity against Escherichia coli K12 mutant JHU313 containing plasmid PhoU at 25 ug/ml after 48 hrs by disc diffusion method; in short: as §2
Escherichia coli [29] = assay: Antibacterial activity against Escherichia coli K12 PhoU wild type W3110 assessed as cell count in stationary phase at 100 ug/ml after 3 days; in short: as §1
Escherichia coli [30] = assay: Antibacterial activity against Escherichia coli K12 mutant JHU313 at 6 ug/ml after 48 hrs by disc diffusion method; in short: as §2
Escherichia coli [31] = assay: Antibacterial activity against Escherichia coli K12 containing PhoU mutant assessed as cell count in stationary phase at 100 ug/ml after 5 hrs; in short: as §1

## CCn1cc(C(=O)O)c(=O)c2cc(F)c(N3CCNCC3)cc21 [NORFLOXACIN]
Escherichia coli [1]
  CFU: 0 mL⁻¹
Escherichia coli [2]
  CFU: 4 10^6/ml
Escherichia coli [3]
  inhibition zone (IZ): 28 mm
Escherichia coli [4]
  CFU: 4 10^5/ml
Escherichia coli [5]
  CFU: 6 10^8/ml
Escherichia coli [6]
  inhibition zone (IZ): 29 mm
Escherichia coli [7]
  inhibition zone (IZ): 24 mm
Escherichia coli [8]
  CFU: 3 10^8/ml
Escherichia coli [9]
  CFU: 0 mL⁻¹
Escherichia coli [10]
  CFU: 0 mL⁻¹
Escherichia coli [11]
  CFU: 0 mL⁻¹
Escherichia coli [12]
  CFU: 0 mL⁻¹
Escherichia coli [13]
  inhibition zone (IZ): 44 mm
Escherichia coli [14]
  CFU: 0 mL⁻¹
Escherichia coli [15]
  CFU: 2 10^5/ml
Escherichia coli [16]
  CFU: 2 10^8/ml
Escherichia coli [17]
  CFU: 0 mL⁻¹
Escherichia coli [18]
  inhibition zone (IZ): 37 mm

## CC1(C)S[C@@H]2[C@H](NC(=O)[C@H](N)c3ccccc3)C(=O)N2[C@H]1C(=O)O [AMPICILLIN]
Escherichia coli [19]
  CFU: 1 10^2/ml
Escherichia coli [20]
  inhibition zone (IZ): 25 mm
Escherichia coli [21]
  inhibition zone (IZ): 34 mm
Escherichia coli [22]
  CFU: 1.8 10^9/ml
Escherichia coli [23]
  inhibition zone (IZ): 40 mm
Escherichia coli [24]
  inhibition zone (IZ): 40 mm
Escherichia coli [25]
  CFU: 2 10^8/ml
Escherichia coli [26]
  CFU: 7 10^6/ml
Escherichia coli [27]
  CFU: 1 10^2/ml
Escherichia coli [28]
  inhibition zone (IZ): 36 mm
Escherichia coli [29]
  CFU: 1 10^8/ml
Escherichia coli [30]
  inhibition zone (IZ): 30 mm
Escherichia coli [31]
  CFU: 2 10^8/ml
